# Measurements from ChEMBL document CHEMBL1129650, “Structure-activity relationships of novel hematoregulatory peptides” (1996).
# Bridge positions count the residues as written; N and C are the ends. Square brackets hold non-standard residues; d marks the D form. Peptide text beside a SMILES is read from it. I, II: the chains in the order shown. pGlu = O=C1CC[C@@H](C(=O)O)N1
# Tested on: C6
# Experiment: Relative potency for induction of Colony-Stimulating activity(CSA) of C6 stromal line.
# Format: functional, Mus musculus
# Parameters: reference not given here
# How it was run: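 Murine C6 stromal cells (or subclone C6.4) were grown to confluence in RPMI with 10% FBS, then switched to serum-free medium with peptide (initially 0.001–1000 ng/mL, log doses, duplicate wells). Exposure was 1 h at 37 °C, followed by washing, and conditioned supernatant was collected 24 h later. Supernatant (10–2.5% v/v) plus C57Bl/6 femoral marrow went into 0.3% agar with 15% FBS for 7 days. Colonies of >50 cells were counted in triplicate. EC50 was taken from the ascending curve and expressed relative to the reference peptide.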
row,SMILES,Relative potency
1,NCCCC[C@H](NC(=O)[C@H](CCCC[C@H](NC(=O)[C@H](CC(=O)O)NC(=O)[C@H](CCC(=O)O)NC(=O)[C@@H]1CCC(=O)N1)C(=O)N[C@@H](CCCCN)C(=O)O)NC(=O)[C@H](CC(=O)O)NC(=O)[C@H](CCC(=O)O)NC(=O)[C@@H]1CCC(=O)N1)C(=O)O [GLASPIMOD],1
2,NCCC[C@H](NC(=O)[C@H](CCCC[C@H](NC(=O)[C@H](CC(=O)O)NC(=O)[C@H](CCC(=O)O)NC(=O)[C@@H]1CCC(=O)N1)C(=O)N[C@@H](CCCN)C(=O)O)NC(=O)[C@H](CC(=O)O)NC(=O)[C@H](CCC(=O)O)NC(=O)[C@@H]1CCC(=O)N1)C(=O)O,<1e-06
3,NCCCC[C@H](NC(=O)[C@H](CC[C@H](NC(=O)[C@H](CC(=O)O)NC(=O)[C@H](CCC(=O)O)NC(=O)[C@@H]1CCC(=O)N1)C(=O)N[C@@H](CCCCN)C(=O)O)NC(=O)[C@H](CC(=O)O)NC(=O)[C@H](CCC(=O)O)NC(=O)[C@@H]1CCC(=O)N1)C(=O)O,1000
4,NCCCC[C@H](NC(=O)[C@H](CCCC[C@H](NC(=O)[C@@H](CC(=O)O)NC(=O)[C@H](CCC(=O)O)NC(=O)[C@@H]1CCC(=O)N1)C(=O)N[C@@H](CCCCN)C(=O)O)NC(=O)[C@@H](CC(=O)O)NC(=O)[C@H](CCC(=O)O)NC(=O)[C@@H]1CCC(=O)N1)C(=O)O,<1e-06
5,NCCCC[C@@H](CO)NC(=O)[C@H](CCCC[C@H](NC(=O)[C@H](CC(=O)O)NC(=O)[C@H](CCC(=O)O)NC(=O)[C@@H]1CCC(=O)N1)C(=O)N[C@H](CO)CCCCN)NC(=O)[C@H](CC(=O)O)NC(=O)[C@H](CCC(=O)O)NC(=O)[C@@H]1CCC(=O)N1,<1e-06
6,NCCCC[C@H](NC(=O)[C@H](CSSC[C@H](NC(=O)[C@H](CC(=O)O)NC(=O)[C@H](CCC(=O)O)NC(=O)[C@@H]1CCC(=O)N1)C(=O)N[C@@H](CCCCN)C(=O)O)NC(=O)[C@H](CC(=O)O)NC(=O)[C@H](CCC(=O)O)NC(=O)[C@@H]1CCC(=O)N1)C(=O)O (I: [pGlu]EDCK-OH / II: [pGlu]EDCK-OH; disulfide I:4-II:4),0.01
7,NCCCC[C@H](NC(=O)[C@H](CCCC[C@H](NC(=O)[C@H](CC(=O)O)NC(=O)[C@H](CCC(=O)O)NC(=O)C1CCCCC1)C(=O)N[C@@H](CCCCN)C(=O)O)NC(=O)[C@H](CC(=O)O)NC(=O)[C@H](CCC(=O)O)NC(=O)C1CCCCC1)C(=O)O,<1e-06
8,NCCCC[C@H](NC(=O)[C@@H](CCCC[C@@H](NC(=O)[C@H](CC(=O)O)NC(=O)[C@H](CCC(=O)O)NC(=O)[C@@H]1CCC(=O)N1)C(=O)N[C@@H](CCCCN)C(=O)O)NC(=O)[C@H](CC(=O)O)NC(=O)[C@H](CCC(=O)O)NC(=O)[C@@H]1CCC(=O)N1)C(=O)O,<1e-06
9,N=C(N)NCCC[C@@H](NC(=O)[C@H](CCCC[C@H](NC(=O)[C@H](CC(=O)O)NC(=O)[C@H](CCC(=O)O)NC(=O)[C@@H]1CCC(=O)N1)C(=O)N[C@H](CCCNC(=N)N)C(=O)O)NC(=O)[C@H](CC(=O)O)NC(=O)[C@H](CCC(=O)O)NC(=O)[C@@H]1CCC(=O)N1)C(=O)O,<1e-06
10,NCCCC[C@@H](NC(=O)[C@H](CCCC[C@H](NC(=O)[C@H](CC(=O)O)NC(=O)[C@H](CCC(=O)O)NC(=O)[C@@H]1CCC(=O)N1)C(=O)N[C@H](CCCCN)C(=O)O)NC(=O)[C@H](CC(=O)O)NC(=O)[C@H](CCC(=O)O)NC(=O)[C@@H]1CCC(=O)N1)C(=O)O,<1e-06
11,NCCCC[C@H](NC(=O)[C@H](CCCC[C@H](NC(=O)[C@H](CC(=O)O)NC(=O)[C@H](CCC(=O)O)NC(=O)[C@H]1CCC(=O)N1)C(=O)N[C@@H](CCCCN)C(=O)O)NC(=O)[C@H](CC(=O)O)NC(=O)[C@H](CCC(=O)O)NC(=O)[C@H]1CCC(=O)N1)C(=O)O,0.0001
12,NCCCC[C@H](NC(=O)[C@H](CCCC[C@H](NC(=O)[C@H](CC(=O)O)NC(=O)[C@H](CO)NC(=O)[C@@H]1CCC(=O)N1)C(=O)N[C@@H](CCCCN)C(=O)O)NC(=O)[C@H](CC(=O)O)NC(=O)[C@H](CO)NC(=O)[C@@H]1CCC(=O)N1)C(=O)O,10
13,NCCCC[C@H](NC(=O)[C@H](CCCC[C@H](NC(=O)[C@H](CC(=O)O)NC(=O)[C@H](CCC(=O)O)NC(=O)c1ccc2ccccc2n1)C(=O)N[C@@H](CCCCN)C(=O)O)NC(=O)[C@H](CC(=O)O)NC(=O)[C@H](CCC(=O)O)NC(=O)c1ccc2ccccc2n1)C(=O)O,<1e-06
14,NCCCC[C@H](NC(=O)[C@H](CCC(=O)O)NC(=O)[C@@H]1CCC(=O)N1)C(=O)N[C@@H](CCCC[C@H](NC(=O)[C@H](CCCCN)NC(=O)[C@H](CCC(=O)O)NC(=O)[C@@H]1CCC(=O)N1)C(=O)N[C@@H](CC(=O)O)C(=O)O)C(=O)N[C@@H](CC(=O)O)C(=O)O,< 1e-06
15,NCCCC[C@H](NC(=O)[C@H](CC[C@H](NC(=O)[C@H](CC(=O)O)NC(=O)[C@H](CCC(=O)O)NC(=O)c1ccccn1)C(=O)N[C@@H](CCCCN)C(N)=O)NC(=O)[C@H](CC(=O)O)NC(=O)[C@H](CCC(=O)O)NC(=O)c1ccccn1)C(N)=O,100
16,CCCC[C@H](NC(=O)[C@H](CCCC[C@H](NC(=O)[C@H](C)NC(=O)[C@H](CO)NC(=O)c1ccccn1)C(=O)N[C@@H](CCCC)C(N)=O)NC(=O)[C@H](C)NC(=O)[C@H](CO)NC(=O)c1ccccn1)C(N)=O,<1e-06
17,NC(=O)CC[C@H](NC(=O)[C@H](CC[C@H](NC(=O)[C@H](CO)NC(=O)[C@H](CO)NC(=O)c1ccccn1)C(=O)N[C@@H](CCC(N)=O)C(N)=O)NC(=O)[C@H](CO)NC(=O)[C@H](CO)NC(=O)c1ccccn1)C(N)=O,<1e-06
18,NCCCC[C@H](NC(=O)[C@H](CCCC[C@H](NC(=O)[C@H](CC(=O)O)NC(=O)[C@H](CC(=O)O)NC(=O)[C@@H]1CCC(=O)N1)C(=O)N[C@@H](CCCCN)C(=O)O)NC(=O)[C@H](CC(=O)O)NC(=O)[C@H](CC(=O)O)NC(=O)[C@@H]1CCC(=O)N1)C(=O)O,1
19,NCCCC[C@H](NC(=O)[C@H](CCC[C@H](NC(=O)[C@H](CC(=O)O)NC(=O)[C@H](CCC(=O)O)NC(=O)[C@@H]1CCC(=O)N1)C(=O)N[C@@H](CCCCN)C(=O)O)NC(=O)[C@H](CC(=O)O)NC(=O)[C@H](CCC(=O)O)NC(=O)[C@@H]1CCC(=O)N1)C(=O)O,< 1e-06
20,NCCCC[C@H](NC(=O)[C@H](CCCCCC[C@H](NC(=O)[C@H](CC(=O)O)NC(=O)[C@H](CCC(=O)O)NC(=O)[C@@H]1CCC(=O)N1)C(=O)N[C@@H](CCCCN)C(=O)O)NC(=O)[C@H](CC(=O)O)NC(=O)[C@H](CCC(=O)O)NC(=O)[C@@H]1CCC(=O)N1)C(=O)O,<1e-06
21,NCCCC[C@H](NC(=O)[C@H](CC[C@H](NC(=O)[C@H](CC(=O)O)NC(=O)[C@H](CO)NC(=O)c1ccccn1)C(=O)N[C@@H](CCCCN)C(=O)O)NC(=O)[C@H](CC(=O)O)NC(=O)[C@H](CO)NC(=O)c1ccccn1)C(=O)O,10000
22,NCCCC[C@H](NC(=O)[C@H](CCCC[C@H](NC(=O)[C@H](CCC(=O)O)NC(=O)[C@H](CCC(=O)O)NC(=O)[C@@H]1CCC(=O)N1)C(=O)N[C@@H](CCCCN)C(=O)O)NC(=O)[C@H](CCC(=O)O)NC(=O)[C@H](CCC(=O)O)NC(=O)[C@@H]1CCC(=O)N1)C(=O)O,1
23,NCCCC[C@H](NC(=O)[C@H](CCCC[C@H](NC(=O)[C@H](CC(=O)O)NC(=O)[C@H](CCC(=O)O)NC(=O)[C@@H]1CCC(=O)N1)C(=O)N[C@@H](CCCCN)C(N)=O)NC(=O)[C@H](CC(=O)O)NC(=O)[C@H](CCC(=O)O)NC(=O)[C@@H]1CCC(=O)N1)C(N)=O,1
24,NCCCC[C@H](NC(=O)[C@H](CCCC[C@H](NC(=O)[C@H](CC(=O)O)NC(=O)[C@H](CO)NC(=O)c1ccccn1)C(=O)N[C@@H](CCCCN)C(=O)O)NC(=O)[C@H](CC(=O)O)NC(=O)[C@H](CO)NC(=O)c1ccccn1)C(=O)O,100
25,NCCCC[C@H](NC(=O)[C@H](CCCC[C@H](NC(=O)[C@H](CC(=O)O)NC(=O)[C@H](CCC(=O)O)NC(=O)[C@@H]1CCCO1)C(=O)N[C@@H](CCCCN)C(=O)O)NC(=O)[C@H](CC(=O)O)NC(=O)[C@H](CCC(=O)O)NC(=O)[C@@H]1CCCO1)C(=O)O,<1e-06
26,NCCCC[C@H](NC(=O)[C@H](CCCCC[C@H](NC(=O)[C@H](CC(=O)O)NC(=O)[C@H](CCC(=O)O)NC(=O)[C@@H]1CCC(=O)N1)C(=O)N[C@@H](CCCCN)C(=O)O)NC(=O)[C@H](CC(=O)O)NC(=O)[C@H](CCC(=O)O)NC(=O)[C@@H]1CCC(=O)N1)C(=O)O,<1e-06
27,NCCCC[C@H](NC(=O)[C@H](CCCC[C@H](NC(=O)[C@H](CC(=O)O)NC(=O)[C@H](CCC(=O)O)NC(=O)c1cccs1)C(=O)N[C@@H](CCCCN)C(=O)O)NC(=O)[C@H](CC(=O)O)NC(=O)[C@H](CCC(=O)O)NC(=O)c1cccs1)C(=O)O,<1e-06
